Assay results: ChEMBL document CHEMBL4814017, “Discovery and optimization of novel 3-benzyl-N-phenyl-1H-pyrazole-5-carboxamides as bifunctional antidiabetic agents stimulating both insulin secretion and glucose uptake” (Eur J Med Chem, 2021)
Calls of active or inactive are those of the source. The rule behind the calls is not given here.

Key:
[1] = test system: C2C12; test: Activation of PI3K/Akt signalling pathway in mouse C2C12 cells assessed as increase in p-PI3K expression upto 50 uM incubated for 16 hrs by Western blot analysis; format: cell-based; settings: filed as activator, dose microM <=50, time 16.0 hrs
Outline: (§1)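 C2C12 myoblasts grown in DMEM to 90% confluence and differentiated 4 days in DMEM with 2% horse serum. Myotubes then held 16 h in DMEM with 2% BSA and 10% FBS with 0, 5, 10, 20 or 50 µM compound. Western blot for MG53, IRS-1, p-PI3K, PI3K, p-Akt, Akt and GAPDH.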

[2] = Cytotoxicity against rat INS1 cells assessed as cell viability at 10 uM incubated for 24 hrs by MTT assay relative to untreated control; format: cell-based; settings: read-out: Activity
[3] = Cytotoxicity against human LX2 cells assessed as reduction in cell viability incubated for 24 hrs by MTT assay; format: cell-based; settings: lx-2, 24 h
[4] = test system: INS1; test: Induction of PDX-1 expression in rat INS-1 cells at 2.5 to 10 uM after 24 hrs by Western blot analysis; format: functional, cell-based; settings: dose 2.5-10 µM
Outline: (§2)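 INS-1 cells seeded in 6-well plates, grown 24 h, then treated 24 h with 0, 2.5, 5 or 10 µM; vehicle control 0.5% DMSO. Lysed in RIPA with 1 mM PMSF at 4 °C, protein by BCA. Blots probed for p-IRS-2 (Ser731), IRS-2, p-PI3K, PI3K, p-Akt (Ser473), Akt, PPAR-γ, PDX-1 and GAPDH, HRP anti-rabbit secondary, ECL detection, densitometry. Triplicate, n = 3, SD.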

[5] = test system: INS1; test: Activation of PI3K/Akt signalling pathway in rat INS1 cells assessed as increase in p-PI3K expression at 2.5 to 10 uM after 24 hrs by Western blot analysis; format: cell-based; settings: filed as activator, dose 2.5-10 µM; outline: as §2
[6] = test system: INS1; test: Activation of PI3K/Akt signalling pathway in rat INS1 cells assessed as increase in p-IRS2 expression at 2.5 to 10 uM after 24 hrs by Western blot analysis; format: cell-based; settings: filed as activator, dose 2.5-10 µM; outline: as §2
[7] = test system: C2C12; test: Downregulation of MG53 level in mouse C2C12 cells after 16 hrs by Western blot analysis; format: functional, cell-based; settings: dose microM <=50, time 16.0 hrs; outline: as §1
[8] = test system: C2C12; test: Activation of PI3K/Akt signalling pathway in mouse C2C12 cells assessed as increase in p-Akt expression upto 50 uM incubated for 16 hrs by Western blot analysis; format: cell-based; settings: filed as activator, dose microM <=50, time 16.0 hrs; outline: as §1
[9] = test system: C2C12; test: Induction of glucose uptake in mouse C2C12 cells incubated for 16 hrs in absence of insulin by 2-NBDG uptake assay; format: functional, cell-based; settings: dose microM <=50, time 16.0 hrs
Outline: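 Differentiated C2C12 myotubes (4 days, DMEM with 2% horse serum) held 16 h in DMEM with 2% BSA and 10% FBS, with or without compound and without insulin, after which basal glucose uptake was measured.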

[10] = test system: INS1; test: Activation of PI3K/Akt signalling pathway in rat INS1 cells assessed as increase in p-Akt expression at 2.5 to 10 uM after 24 hrs by Western blot analysis; format: cell-based; settings: filed as activator, dose 2.5-10 µM; outline: as §2
[11] = test system: INS1; test: Induction of PPARgamma expression in rat INS1 cells at 2.5 to 10 uM after 24 hrs by Western blot analysis; format: functional, cell-based; settings: dose 2.5-10 µM; outline: as §2
[12] = test system: 3T3-L1; test: Cytotoxicity against mouse 3T3-L1 cells assessed as reduction in cell viability incubated for 24 hrs by MTT assay; format: cell-based; settings: 3t3-l1, 24 h
[13] = Induction of insulin secretion in rat INS-1 cells assessed as glucose stimulation index at 5 uM followed by stimulated with 16.7 mM glucose measured after 1 hrs by ELISA relative to basal insulin level; format: functional, INS1
Outline: (§3)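 Rat insulinoma INS-1 cells grown in RPMI 1640 with 11 mM glucose, 10% FBS, HEPES, pyruvate and 2-mercaptoethanol. After 24 h seeding, cells washed in KRB pH 7.4 with 3.3 mM glucose, starved 2 h, given compound for 30 min, then 3.3 mM (basal) or 16.7 mM glucose for 1 h. Insulin measured by rat insulin ELISA at 450 nm. GSI = stimulated/basal insulin. Triplicate, mean ± SD. Gliclazide control.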

[14] = test system: C2C12; test: Upregulation of IRS-1 level in mouse C2C12 cells upto 50 uM after 16 hrs by Western blot analysis; format: functional, cell-based; settings: dose microM <=50, time 16.0 hrs; outline: as §1
[15] = Induction of insulin secretion in rat INS-1 cells assessed as glucose stimulation index at 10 uM followed by stimulated with 16.7 mM glucose measured after 1 hrs by ELISA relative to basal insulin level; format: functional, INS1; outline: as §3

## COc1ccc(NC(=O)c2cc(Cc3ccc(Cl)cc3)n[nH]2)c(OC)c1
[1]
  Activity: Active
[2]
  viability at 24 h, 10 µM: 96.3%
[3]
  Activity: Non-Toxic
[4]
  Activity: Active
[5]
  Activity: Dose-Dependent Effect
[6]
  Activity: Dose-Dependent Effect
[7]
  inhibition: Dose-Dependent Effect
[8]
  Activity: Active
[9]
  Activity: Dose-Dependent Effect
[10]
  Activity: Dose-Dependent Effect
[11]
  Activity: Active
[12]
  Activity: Non-Toxic
[13]
  Activity_index: 14.9
[14]
  Activity: Active

## COc1ccc(Cc2cc(C(=O)Nc3ccc(F)cc3)[nH]n2)cc1
[2]
  viability at 24 h, 10 µM: 105%
[15]
  Activity_index: 2.49

## COc1ccc(Cc2cc(C(=O)Nc3ccccc3)[nH]n2)cc1
[2]
  viability at 24 h, 10 µM: 105%
[15]
  Activity_index: 4.4

## COc1ccc(Cc2cc(C(=O)Nc3cccc(OC)c3)[nH]n2)cc1
[2]
  viability at 24 h, 10 µM: 102%
[13]
  Activity_index: 1.55

## COc1ccc(Cc2cc(C(=O)Nc3ccc(OC)cc3)[nH]n2)cc1
[2]
  viability at 24 h, 10 µM: 105%
[15]
  Activity_index: 1.66

## CC(C)(C)c1ccc(NC(=O)c2cc(Cc3ccc(F)cc3)n[nH]2)cc1
[2]
  viability at 24 h, 10 µM: 98.6%
[15]
  Activity_index: 1.96

## COC(=O)c1ccc(NC(=O)c2cc(Cc3ccc(Cl)cc3)n[nH]2)cc1
[2]
  viability at 24 h, 10 µM: 101%
[15]
  Activity_index: 1.48

## COc1ccc(Cc2cc(C(=O)Nc3ccc(C(C)(C)C)cc3)[nH]n2)cc1
[2]
  viability at 24 h, 10 µM: 99.4%
[15]
  Activity_index: 1.64

## COc1cccc(NC(=O)c2cc(Cc3ccc(F)cc3)n[nH]2)c1
[2]
  viability at 24 h, 10 µM: 101%
[13]
  Activity_index: 7.49

## O=C(Nc1ccc(F)cc1)c1cc(Cc2ccc(F)cc2)n[nH]1
[2]
  viability at 24 h, 10 µM: 100%
[15]
  Activity_index: 1.86

## COc1cccc(NC(=O)c2cc(Cc3ccc(Cl)cc3)n[nH]2)c1OC
[2]
  viability at 24 h, 10 µM: 98.8%
[13]
  Activity_index: 1.85

## COc1ccc(NC(=O)c2cc(Cc3ccc(Cl)cc3)nn2C)c(OC)c1
[2]
  viability at 24 h, 10 µM: 96.2%
[13]
  Activity_index: 1.37

## O=C(Nc1ccc(C(F)(F)F)cc1)c1cc(Cc2ccc(F)cc2)n[nH]1
[2]
  viability at 24 h, 10 µM: 92.8%
[15]
  Activity_index: 2.02

## O=C(Nc1ccc(F)cc1)c1cc(Cc2ccc(Cl)cc2)n[nH]1
[2]
  viability at 24 h, 10 µM: 94.9%
[15]
  Activity_index: 6.73

## COc1ccc(OC)c(NC(=O)c2cc(Cc3ccc(Cl)cc3)n[nH]2)c1
[2]
  viability at 24 h, 10 µM: 97.9%
[13]
  Activity_index: 3.25

## COc1ccc(NC(=O)c2cc(Cc3ccc(Cl)cc3)n[nH]2)cc1
[2]
  viability at 24 h, 10 µM: 101%
[13]
  Activity_index: 2.6
[15]
  Activity_index: 7.59

## COc1ccccc1NC(=O)c1cc(Cc2ccc(Cl)cc2)n[nH]1
[2]
  viability at 24 h, 10 µM: 98.1%
[13]
  Activity_index: 1.56

## COc1ccc(NC(=O)c2cc(Cc3ccccc3Cl)n[nH]2)c(OC)c1
[2]
  viability at 24 h, 10 µM: 102%
[13]
  Activity_index: 2.43

## COc1ccc(Cc2cc(C(=O)Nc3cc(OC)ccc3OC)[nH]n2)cc1
[2]
  viability at 24 h, 10 µM: 100%
[13]
  Activity_index: 2.35

## O=C(Nc1ccccc1)c1cc(Cc2ccc(F)cc2)n[nH]1
[2]
  viability at 24 h, 10 µM: 100%
[15]
  Activity_index: 2

## COc1ccc(Cc2cc(C(=O)Nc3ccc(C(F)(F)F)cc3)[nH]n2)cc1
[2]
  viability at 24 h, 10 µM: 98.4%
[15]
  Activity_index: 2.07

## O=C(Nc1ccc2c(c1)OCO2)c1cc(Cc2ccc(Cl)cc2)n[nH]1
[2]
  viability at 24 h, 10 µM: 101%
[13]
  Activity_index: 1.29

## COc1ccc(Cc2cc(C(=O)Nc3cccc(OC)c3OC)[nH]n2)cc1
[2]
  viability at 24 h, 10 µM: 98.9%
[13]
  Activity_index: 1.13

## COc1ccc(NC(=O)c2cc(Cc3cccc(Cl)c3)n[nH]2)c(OC)c1
[2]
  viability at 24 h, 10 µM: 97.7%
[13]
  Activity_index: 1.29

## Cc1ccc(S(=O)(=O)NC(=O)NN2CC3CCCC3C2)cc1 (stereo not drawn) [GLICLAZIDE]
[2]
  viability at 24 h, 10 µM: 98.7%
[13]
  Activity_index: 4.22
[15]
  Activity_index: 5.86

## COc1ccccc1NC(=O)c1cc(Cc2ccc(F)cc2)n[nH]1
[2]
  viability at 24 h, 10 µM: 104%
[13]
  Activity_index: 3.67

## COc1ccc(NC(=O)c2cc(Cc3ccc(F)cc3)n[nH]2)cc1
[2]
  viability at 24 h, 10 µM: 95.6%
[15]
  Activity_index: 2.03

## COc1ccc(Cc2cc(C(=O)Nc3ccc(OC)cc3OC)[nH]n2)cc1
[2]
  viability at 24 h, 10 µM: 101%
[13]
  Activity_index: 1.58

## COc1cccc(NC(=O)c2cc(Cc3ccc(F)cc3)n[nH]2)c1OC
[2]
  viability at 24 h, 10 µM: 102%
[13]
  Activity_index: 1.16

## COc1ccc(N(C)C(=O)c2cc(Cc3ccc(Cl)cc3)n[nH]2)c(OC)c1
[2]
  viability at 24 h, 10 µM: 93.3%
[13]
  Activity_index: 1.33

## COc1ccc(NC(=O)c2cc(C(=O)c3ccc(Cl)cc3)n[nH]2)c(OC)c1
[2]
  viability at 24 h, 10 µM: 100%
[13]
  Activity_index: 1.49

## COc1ccc(Cc2cc(C(=O)Nc3ccc4c(c3)OCO4)[nH]n2)cc1
[2]
  viability at 24 h, 10 µM: 102%
[13]
  Activity_index: 1.13

## COc1ccc(NC(=O)c2cc(Cc3ccc(F)cc3)n[nH]2)c(OC)c1
[2]
  viability at 24 h, 10 µM: 99.9%
[13]
  Activity_index: 1.93

## COc1cccc(NC(=O)c2cc(Cc3ccc(Cl)cc3)n[nH]2)c1
[2]
  viability at 24 h, 10 µM: 96.5%
[13]
  Activity_index: 1.54

## COC(=O)c1ccc(NC(=O)c2cc(Cc3ccc(F)cc3)n[nH]2)cc1
[2]
  viability at 24 h, 10 µM: 102%
[15]
  Activity_index: 1.42

## O=C(Nc1ccc2c(c1)OCO2)c1cc(Cc2ccc(F)cc2)n[nH]1
[2]
  viability at 24 h, 10 µM: 97.6%
[13]
  Activity_index: 1.25

## COc1ccc(Cc2cc(C(=O)Nc3ccccc3OC)[nH]n2)cc1
[2]
  viability at 24 h, 10 µM: 101%
[13]
  Activity_index: 1.66

## CC(C)(C)c1ccc(NC(=O)c2cc(Cc3ccc(Cl)cc3)n[nH]2)cc1
[2]
  viability at 24 h, 10 µM: 97.5%
[15]
  Activity_index: 4.89

## COC(=O)c1ccc(NC(=O)c2cc(Cc3ccc(OC)cc3)n[nH]2)cc1
[2]
  viability at 24 h, 10 µM: 99.2%
[15]
  Activity_index: 1.85

## COc1ccc(OC)c(NC(=O)c2cc(Cc3ccc(F)cc3)n[nH]2)c1
[2]
  viability at 24 h, 10 µM: 104%
[13]
  Activity_index: 1.52

## O=C(Nc1ccccc1)c1cc(Cc2ccc(Cl)cc2)n[nH]1
[2]
  viability at 24 h, 10 µM: 109%
[15]
  Activity_index: 5.24

## O=C(Nc1ccc(C(F)(F)F)cc1)c1cc(Cc2ccc(Cl)cc2)n[nH]1
[2]
  viability at 24 h, 10 µM: 102%
[15]
  Activity_index: 1.69
